This passage reports inhibition and IC50 results from ChEMBL document CHEMBL5696442, “Discovery of type II inhibitors of TGFβ-activated kinase 1 (TAK1) and mitogen-activated protein kinase kinase kinase kinase 2 (MAP4K2)” (J Med Chem, 2015).

pIC50: −log10 of the molar value.

The target of assay [1] is Tyrosine-protein kinase CSK (Homo sapiens, UniProt P41240). Description: Inhibition of CSK ACT labeling site harbouring VSDFGLTKEASSTQDTGKLPVKWTAPEALR in human Huh-7 cell lysate at 1 uM by KiNativ Profiling analysis relative to control. The format is subcellular.
In assay [2] the target is Tyrosine-protein kinase ABL1 (Homo sapiens, UniProt P00519). As to the kind of experiment: Inhibition of ABL Lys1 labeling site in human Huh-7 cell lysate at 1 uM by KiNativ Profiling analysis relative to control. The format is subcellular.
The target in assay [3] is TRAF2 and NCK-interacting protein kinase (Homo sapiens) (UniProt Q9UKE5). Description: Inhibition of ZC2 Lys2 labeling site in human Huh-7 cell lysate at 1 uM by KiNativ Profiling analysis relative to control. The assay is classed as subcellular.
For assay [4], the target named is Tyrosine-protein kinase ABL2 (Homo sapiens, UniProt P42684). As to the kind of experiment: Inhibition of ARG ACT labeling site in human Huh-7 cell lysate at 1 uM by KiNativ Profiling analysis relative to control. The format is subcellular.
Assay [5] addresses STE20-like serine/threonine-protein kinase (Homo sapiens) (UniProt Q9H2G2). Description: Inhibition of SLK Lys1 labeling site in human A-375 cells at 0.05 uM by KiNativ Profiling analysis relative to control. The assay is classed as cell-based.
The target of assay [6] is Serine/threonine-protein kinase MARK2 (Homo sapiens) (UniProt Q7KZI7). Description: Inhibition of MARK2 Lys1 labeling site in human A-375 cells at 0.05 uM by KiNativ Profiling analysis relative to control. The assay is classed as cell-based.
The target of assay [7] is TRAF2 and NCK-interacting protein kinase (Homo sapiens) (UniProt Q9UKE5). As to the kind of experiment: Inhibition of ZC2/TNIK Lys1 labeling site in human A-375 cells at 0.05 uM by KiNativ Profiling analysis relative to control. The format is cell-based.
Assay [8] concerns the target eIF-2-alpha kinase GCN2 (Homo sapiens) (UniProt Q9P2K8). As to the kind of experiment: Inhibition of GCN2 domain2 Lys1 labeling site in human A-375 cells at 5 uM by KiNativ Profiling analysis relative to control. The format is cell-based.
Assay [9] addresses DNA-PK/Ku70/Ku85 (Homo sapiens) (UniProt P78527+P12956+P13010). Description: Inhibition of DNAPK ATP labeling site harbouring KGGSWIQEINVAEK in human A-375 cells at 0.5 uM by KiNativ Profiling analysis relative to control. The format is cell-based. The method in brief:
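Live A375 melanoma cells were treated with compound at 0.5 or 5 μM, then lysed. Lysates were labeled with a lysine-reactive ATP or ADP-biotin probe. The read-out was protection of each kinase probe-labeling site from labeling, relative to control.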

The target of assay [10] is T1, Aurora kinase A (Homo sapiens) (UniProt O14965).
T1 sequence (whole entry): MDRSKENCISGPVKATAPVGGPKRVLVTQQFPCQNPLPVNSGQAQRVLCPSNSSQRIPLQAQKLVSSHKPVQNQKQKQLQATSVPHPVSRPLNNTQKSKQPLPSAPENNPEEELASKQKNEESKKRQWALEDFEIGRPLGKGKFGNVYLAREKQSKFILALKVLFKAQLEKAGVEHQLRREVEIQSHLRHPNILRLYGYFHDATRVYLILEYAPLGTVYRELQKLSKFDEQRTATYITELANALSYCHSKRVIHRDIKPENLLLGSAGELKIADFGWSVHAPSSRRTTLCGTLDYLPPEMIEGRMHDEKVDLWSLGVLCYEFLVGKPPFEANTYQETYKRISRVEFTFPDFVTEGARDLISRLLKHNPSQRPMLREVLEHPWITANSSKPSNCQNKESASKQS
As to the kind of experiment: Inhibition of AurA Lys2 labeling site in human A-375 cells at 5 uM by KiNativ Profiling analysis relative to control. The format is cell-based. The method in brief: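 Live A375 melanoma cells were treated with compound at 5 or 0.5 μM, then lysed. The lysates were labeled with a lysine-reactive ATP or ADP-biotin probe. Kinase protection from probe labeling was measured by KiNativ.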

The target of assay [11] is Mitogen-activated protein kinase kinase kinase kinase 4 (Homo sapiens, UniProt O95819). As to the kind of experiment: Inhibition of ZC1 Lys2 labeling site in human A-375 cells at 0.5 uM by KiNativ Profiling analysis relative to control. The assay is classed as cell-based.
For assay [12], the target named is Serine/threonine-protein kinase 25 (Homo sapiens) (UniProt O00506). Description: Inhibition of YSK1 Lys2 labeling site in human A-375 cells at 0.05 uM by KiNativ Profiling analysis relative to control. The format is cell-based.
The target of assay [13] is Interleukin-1 receptor-associated kinase 1 (Homo sapiens) (UniProt P51617). As to the kind of experiment: Inhibition of IRAK1 Lys2 labeling site in human A-375 cells at 5 uM by KiNativ Profiling analysis relative to control. The format is cell-based.
The target in assay [14] is Activated CDC42 kinase 1 (Homo sapiens) (UniProt Q07912). Description: Inhibition of ACK Lys1 labeling site in human A-375 cells at 0.05 uM by KiNativ Profiling analysis relative to control. The assay is classed as cell-based.
Assay [15] can be described thus: Inhibition of p70S6K ATP Loop labeling site harbouring GGYGKVFQVR in human A-375 cells at 5 uM by KiNativ Profiling analysis relative to control. The note with it: condition cancer.
The target of assay [16] is T2, Mitogen-activated protein kinase 13 (Homo sapiens) (UniProt O15264).
T2 sequence (whole entry): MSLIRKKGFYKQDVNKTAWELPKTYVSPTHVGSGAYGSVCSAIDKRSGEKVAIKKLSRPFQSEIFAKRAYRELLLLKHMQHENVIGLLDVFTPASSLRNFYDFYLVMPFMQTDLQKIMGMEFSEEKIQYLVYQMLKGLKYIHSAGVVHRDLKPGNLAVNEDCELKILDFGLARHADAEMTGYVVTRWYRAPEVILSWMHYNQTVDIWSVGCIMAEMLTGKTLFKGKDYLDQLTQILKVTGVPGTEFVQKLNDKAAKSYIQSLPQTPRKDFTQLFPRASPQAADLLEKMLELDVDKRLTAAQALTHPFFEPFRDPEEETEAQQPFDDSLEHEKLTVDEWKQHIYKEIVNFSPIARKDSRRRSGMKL
As to the kind of experiment: Inhibition of p38 delta Lys2 labeling site in human A-375 cells at 5 uM by KiNativ Profiling analysis relative to control. The format is cell-based.

In assay [17] the target is T2, Mitogen-activated protein kinase 13 (Homo sapiens). Description: Inhibition of p38 delta Lys2 labeling site in human A-375 cells at 0.05 uM by KiNativ Profiling analysis relative to control. The format is cell-based.
Assay [18] addresses Tyrosine-protein kinase Fer (Homo sapiens, UniProt P16591). Description: Inhibition of FER Lys1 labeling site harbouring TSVAVKTCKEDLPQELKin human A-375 cells at 0.5 uM by KiNativ Profiling analysis relative to control. The format is cell-based.
In the next assay the target is Ephrin type-B receptor 4 (Homo sapiens, UniProt P54760). Description: Inhibition of EphB4 (unknown origin) ACT labeling site by KiNativ Profiling analysis.
Assay [19] has as its target RAF proto-oncogene serine/threonine-protein kinase (Homo sapiens, UniProt P04049). As to the kind of experiment: Inhibition of RAF1 Lys2 labeling site in human A-375 cells at 0.05 uM by KiNativ Profiling analysis relative to control. The assay is classed as cell-based.

Sequence of TRAF2 and NCK-interacting protein kinase (Homo sapiens) (Q9UKE5 whole entry, looked up, the tested form may be a part): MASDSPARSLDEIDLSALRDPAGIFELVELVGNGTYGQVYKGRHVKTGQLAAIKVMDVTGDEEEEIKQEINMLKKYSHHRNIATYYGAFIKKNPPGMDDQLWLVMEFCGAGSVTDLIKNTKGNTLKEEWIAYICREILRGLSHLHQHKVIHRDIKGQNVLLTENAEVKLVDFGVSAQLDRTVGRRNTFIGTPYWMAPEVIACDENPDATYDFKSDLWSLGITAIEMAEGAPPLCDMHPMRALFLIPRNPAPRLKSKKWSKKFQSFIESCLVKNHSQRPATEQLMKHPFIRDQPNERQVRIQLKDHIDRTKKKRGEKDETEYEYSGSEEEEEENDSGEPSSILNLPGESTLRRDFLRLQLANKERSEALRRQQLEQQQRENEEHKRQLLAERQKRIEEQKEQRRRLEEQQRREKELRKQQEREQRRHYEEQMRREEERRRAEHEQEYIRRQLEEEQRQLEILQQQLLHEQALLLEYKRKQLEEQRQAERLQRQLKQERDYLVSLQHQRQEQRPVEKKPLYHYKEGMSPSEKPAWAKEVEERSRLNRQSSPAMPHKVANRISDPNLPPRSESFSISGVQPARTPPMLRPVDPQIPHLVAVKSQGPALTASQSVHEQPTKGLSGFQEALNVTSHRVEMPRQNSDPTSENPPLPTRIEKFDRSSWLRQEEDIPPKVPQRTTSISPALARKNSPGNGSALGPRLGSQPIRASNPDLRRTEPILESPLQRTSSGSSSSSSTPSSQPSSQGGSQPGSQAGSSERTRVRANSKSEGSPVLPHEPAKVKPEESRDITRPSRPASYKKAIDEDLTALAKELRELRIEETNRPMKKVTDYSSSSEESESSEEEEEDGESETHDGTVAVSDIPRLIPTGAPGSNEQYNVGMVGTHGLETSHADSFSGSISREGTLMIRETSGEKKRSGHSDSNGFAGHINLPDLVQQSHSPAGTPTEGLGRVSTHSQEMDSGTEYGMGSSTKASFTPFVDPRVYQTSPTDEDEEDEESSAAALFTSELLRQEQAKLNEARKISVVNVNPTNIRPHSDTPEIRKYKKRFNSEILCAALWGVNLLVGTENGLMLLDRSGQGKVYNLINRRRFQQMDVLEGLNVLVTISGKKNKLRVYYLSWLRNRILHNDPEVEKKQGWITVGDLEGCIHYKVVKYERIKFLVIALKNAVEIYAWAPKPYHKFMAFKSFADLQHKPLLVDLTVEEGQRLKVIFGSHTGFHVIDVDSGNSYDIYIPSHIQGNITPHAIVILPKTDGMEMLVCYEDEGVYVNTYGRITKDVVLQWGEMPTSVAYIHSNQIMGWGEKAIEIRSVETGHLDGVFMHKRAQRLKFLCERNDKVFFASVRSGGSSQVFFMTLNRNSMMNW
Sequence of Serine/threonine-protein kinase 25 (Homo sapiens) (O00506 whole entry, looked up): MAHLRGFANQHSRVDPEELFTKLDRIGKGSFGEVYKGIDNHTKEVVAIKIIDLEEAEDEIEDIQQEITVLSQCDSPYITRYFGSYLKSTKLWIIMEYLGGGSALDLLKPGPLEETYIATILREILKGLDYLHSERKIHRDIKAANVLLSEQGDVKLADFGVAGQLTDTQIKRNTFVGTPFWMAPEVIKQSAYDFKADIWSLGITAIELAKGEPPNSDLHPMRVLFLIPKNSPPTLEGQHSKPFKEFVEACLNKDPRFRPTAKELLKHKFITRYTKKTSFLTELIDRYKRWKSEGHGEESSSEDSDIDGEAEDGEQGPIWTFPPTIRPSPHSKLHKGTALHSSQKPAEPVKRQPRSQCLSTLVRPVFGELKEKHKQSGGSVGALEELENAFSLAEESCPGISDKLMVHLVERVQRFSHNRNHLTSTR
Sequence of Tyrosine-protein kinase Fer (P16591 whole entry, looked up): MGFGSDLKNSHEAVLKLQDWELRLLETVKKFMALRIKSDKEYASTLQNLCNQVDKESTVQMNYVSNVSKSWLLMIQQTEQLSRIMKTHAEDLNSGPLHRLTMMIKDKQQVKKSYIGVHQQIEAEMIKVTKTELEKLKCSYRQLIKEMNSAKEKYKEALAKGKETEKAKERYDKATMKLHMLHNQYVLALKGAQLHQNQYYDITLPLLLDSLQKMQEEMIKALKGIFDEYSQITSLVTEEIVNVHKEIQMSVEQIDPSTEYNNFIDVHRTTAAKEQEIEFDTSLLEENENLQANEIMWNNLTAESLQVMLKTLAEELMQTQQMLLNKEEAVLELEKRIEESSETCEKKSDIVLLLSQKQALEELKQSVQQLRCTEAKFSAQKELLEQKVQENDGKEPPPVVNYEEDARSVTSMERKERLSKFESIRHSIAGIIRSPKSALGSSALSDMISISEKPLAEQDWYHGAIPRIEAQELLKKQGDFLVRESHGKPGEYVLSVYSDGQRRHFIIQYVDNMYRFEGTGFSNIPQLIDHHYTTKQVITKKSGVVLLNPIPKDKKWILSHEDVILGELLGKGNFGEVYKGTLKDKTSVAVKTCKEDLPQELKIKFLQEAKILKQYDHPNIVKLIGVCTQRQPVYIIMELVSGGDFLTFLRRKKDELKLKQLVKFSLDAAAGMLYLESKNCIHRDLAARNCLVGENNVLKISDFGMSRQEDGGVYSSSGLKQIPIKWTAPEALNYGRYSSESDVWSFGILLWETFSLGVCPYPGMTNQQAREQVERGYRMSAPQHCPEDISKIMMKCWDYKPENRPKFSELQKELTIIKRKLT
Sequence of Activated CDC42 kinase 1 (Homo sapiens) (Q07912 whole entry, looked up): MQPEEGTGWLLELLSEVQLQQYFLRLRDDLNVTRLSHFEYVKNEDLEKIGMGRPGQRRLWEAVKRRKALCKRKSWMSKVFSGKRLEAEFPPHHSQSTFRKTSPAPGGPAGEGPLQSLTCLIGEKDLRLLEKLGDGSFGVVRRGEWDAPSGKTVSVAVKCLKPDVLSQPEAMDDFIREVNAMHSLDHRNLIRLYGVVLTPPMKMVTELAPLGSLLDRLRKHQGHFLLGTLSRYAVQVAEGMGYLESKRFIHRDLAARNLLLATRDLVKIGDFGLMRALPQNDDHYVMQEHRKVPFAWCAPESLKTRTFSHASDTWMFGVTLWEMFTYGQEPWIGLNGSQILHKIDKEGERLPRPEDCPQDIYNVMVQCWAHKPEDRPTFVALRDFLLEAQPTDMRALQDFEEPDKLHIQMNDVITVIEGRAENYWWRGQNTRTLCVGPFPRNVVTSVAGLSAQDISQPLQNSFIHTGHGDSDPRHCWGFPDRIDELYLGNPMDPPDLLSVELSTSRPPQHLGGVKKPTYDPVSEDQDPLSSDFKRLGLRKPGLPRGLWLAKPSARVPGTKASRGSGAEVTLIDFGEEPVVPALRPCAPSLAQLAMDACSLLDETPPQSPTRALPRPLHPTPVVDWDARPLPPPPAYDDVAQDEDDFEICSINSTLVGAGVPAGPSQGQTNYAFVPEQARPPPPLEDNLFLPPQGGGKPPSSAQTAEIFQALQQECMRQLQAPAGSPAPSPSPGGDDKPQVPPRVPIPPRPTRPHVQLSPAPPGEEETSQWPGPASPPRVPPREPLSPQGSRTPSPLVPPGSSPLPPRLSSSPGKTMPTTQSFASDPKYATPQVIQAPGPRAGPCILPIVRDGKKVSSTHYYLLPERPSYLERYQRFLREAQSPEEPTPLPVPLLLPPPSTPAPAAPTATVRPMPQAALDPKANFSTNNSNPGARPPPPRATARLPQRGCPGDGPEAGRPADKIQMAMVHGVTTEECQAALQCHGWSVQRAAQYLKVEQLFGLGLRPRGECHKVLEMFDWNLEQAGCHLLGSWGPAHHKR
Sequence of Ephrin type-B receptor 4 (P54760 whole entry): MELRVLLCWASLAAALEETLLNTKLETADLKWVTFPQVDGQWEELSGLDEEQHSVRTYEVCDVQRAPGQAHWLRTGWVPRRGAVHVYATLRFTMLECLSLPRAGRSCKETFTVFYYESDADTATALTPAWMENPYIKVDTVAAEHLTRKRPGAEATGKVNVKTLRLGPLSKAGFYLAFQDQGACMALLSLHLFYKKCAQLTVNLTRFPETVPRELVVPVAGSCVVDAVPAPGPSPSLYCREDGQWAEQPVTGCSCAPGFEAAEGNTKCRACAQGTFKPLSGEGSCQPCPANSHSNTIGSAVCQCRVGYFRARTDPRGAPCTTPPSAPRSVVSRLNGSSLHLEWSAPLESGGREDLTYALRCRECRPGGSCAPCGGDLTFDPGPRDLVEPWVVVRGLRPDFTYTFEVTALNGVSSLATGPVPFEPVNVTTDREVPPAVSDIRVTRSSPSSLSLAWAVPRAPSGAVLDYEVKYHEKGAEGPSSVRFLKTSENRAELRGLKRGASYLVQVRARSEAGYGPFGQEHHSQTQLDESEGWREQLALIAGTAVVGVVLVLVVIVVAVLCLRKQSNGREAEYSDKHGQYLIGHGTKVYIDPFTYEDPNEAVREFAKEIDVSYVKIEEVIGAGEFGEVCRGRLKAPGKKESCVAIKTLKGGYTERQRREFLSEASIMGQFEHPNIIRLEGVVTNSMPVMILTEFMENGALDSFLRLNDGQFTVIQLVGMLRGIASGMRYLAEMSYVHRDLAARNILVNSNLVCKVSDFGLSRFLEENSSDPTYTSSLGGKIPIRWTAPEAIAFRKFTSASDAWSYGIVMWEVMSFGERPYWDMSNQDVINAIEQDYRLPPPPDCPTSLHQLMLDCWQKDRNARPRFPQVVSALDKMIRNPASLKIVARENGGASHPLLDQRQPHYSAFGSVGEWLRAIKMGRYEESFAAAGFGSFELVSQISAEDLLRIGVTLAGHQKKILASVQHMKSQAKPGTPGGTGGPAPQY
Sequence of Tyrosine-protein kinase CSK (P41240 2-450 limits assumed): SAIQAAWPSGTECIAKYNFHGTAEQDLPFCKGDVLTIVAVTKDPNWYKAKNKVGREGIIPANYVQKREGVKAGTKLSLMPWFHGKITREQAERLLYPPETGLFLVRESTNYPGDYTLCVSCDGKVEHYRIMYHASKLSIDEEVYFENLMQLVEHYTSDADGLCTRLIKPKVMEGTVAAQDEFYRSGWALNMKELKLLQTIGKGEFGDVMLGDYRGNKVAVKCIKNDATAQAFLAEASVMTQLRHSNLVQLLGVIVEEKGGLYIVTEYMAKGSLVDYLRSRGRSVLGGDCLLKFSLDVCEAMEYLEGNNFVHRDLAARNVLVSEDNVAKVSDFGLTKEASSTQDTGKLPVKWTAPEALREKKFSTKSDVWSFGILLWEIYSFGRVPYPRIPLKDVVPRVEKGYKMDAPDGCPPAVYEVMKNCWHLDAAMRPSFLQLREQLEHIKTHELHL

For `CNc1cc(Oc2cc(C(=O)Nc3cc(N4CCN(C)CC4)cc(C(F)(F)F)c3)ccc2C)ncn1`, the inhibition in [1] worked out at 26.9%; in assay [2], 48.4%; in assay [3], 2.7%; in assay [4], 49.4%.
In the case of `CCN1CCN(Cc2ccc(NC(=O)c3ccc(C)c(/C=C/c4cnc5[nH]ccc5c4OC)c3)cc2C(F)(F)F)CC1`, the inhibition amounted to 2.2% in assay [5]; 3% in [6]; 57.6% in assay [7]; 81.1% in [8]; 17.8% in [9]; 19.3% in [10]. Also, the inhibition in assay [11] stood at 48.1%; in assay [12], 9.1%; in assay [13], 61.1%; in assay [14], 34.3%; in assay [16], 52.7%; in [17], 24.3%. The inhibition was 23.3% in assay [18] and 63.7% in assay [19]. Further, the inhibition at 5 µM in [15] is -8%. This compound had a pIC50 against Ephrin type-B receptor 4 of 7.27.
On to `CNc1cc(Oc2cc(C(=O)Nc3cc(-n4cnc(C)c4)cc(C(F)(F)F)c3)ccc2C)ncn1`, for which the inhibition is -2.8% in assay [1], 51.8% in assay [2], 24.1% in assay [3] and 59.7% in assay [4].
Consider `CCN1CCN(Cc2ccc(NC(=O)c3ccc(C)c(Oc4ccnc5[nH]ccc45)c3)cc2C(F)(F)F)CC1`, for which the inhibition in [5] is 13%; in assay [6] it was 1.2%; in [7] it was 42.6%; in [8], 37.6%; in assay [9] it was 34%; in assay [10], -0.8%. In addition, the inhibition in assay [11] is 70.8%; in assay [12] it was -0.7%; in [13], 7.4%; in assay [14], 15.6%; in assay [16], more than 94%; in assay [17], 64.9%. Further, the values for the inhibition in assay [18] and in assay [19] were 88.5% and 69.8%, respectively. In assay [15], the inhibition at 5 µM stood at 14.7%. Also, the pIC50 against Ephrin type-B receptor 4 was 6.00.

Usually inhibition stands for the relative decrease from the control value, in per cent. The term pIC50 denotes the IC50 on a negative log10 scale, so that one unit is a factor of ten. Read a low pIC50 as a high IC50.
